Experimental data collected from several papers.
Lines come from different studies, so protocols differ. In brackets after ≈: the same amount, converted by molar mass.

SMILES	target or system	assay	conditions	measurement	result
CC(=O)NCN1N=C(C)C(=NNn2c(-c3ccccc3)nc3ccccc3c2=O)C1=O	Trichophyton rubrum	microbial growth, broth dilution		MIC	120 µM (≈ 50 µg/mL)
COc1ccc([S+]([O-])c2ccc(OC)c(OC)c2OC)cc1 (stereo not drawn)	Leishmania braziliensis	parasite growth, MTT	promastigote	IC50	15 µM
CC(C)(C)Nc1c(-c2ccc3c(c2)OCO3)nc2ncccn12	Leishmania amazonensis	parasite growth, MTT	72 h, promastigote	IC50	> 100 µM
CCc1ccc(C(=O)NC(=O)c2ccccc2O)cc1	HEK293	cell growth or viability		IC50	> 10 µM
COc1ccc(Nc2c(-c3ccc4c(c3)OCO4)nc3ncccn23)cc1	Leishmania amazonensis	parasite growth, MTT	72 h, promastigote	IC50	> 100 µM
CC1=NN(CNc2ccc(C(=O)O)cc2)C(=O)C1=NNn1c(-c2ccccc2)nc2ccccc2c1=O	Trichophyton rubrum	microbial growth, broth dilution		MIC	101 µM (≈ 50 µg/mL)
COc1ccc([S+]([O-])c2ccccc2)c(OC)c1OC (stereo not drawn)	Leishmania braziliensis	parasite growth, MTT	24 h, promastigote	IC50	62.6 µM
CCCCc1nc2ncccn2c1NC(C)(C)CC(C)(C)C	Leishmania amazonensis	parasite growth, MTT	72 h, promastigote	IC50	47.8 µM
FC1CCN(C2(CNCc3ccc(-c4ccccc4Cl)o3)COC2)C1 (stereo not drawn)	GBM6	cell growth or viability	30 µM, 48 h	viability	47.4%
CC(C)(C)CC(C)(C)Nc1c(-c2ccc(Cl)cc2)nc2ncccn12	Leishmania amazonensis	parasite growth, MTT	72 h, promastigote	IC50	36.4 µM
O=C1NN=C(N=Cc2ccc(O)cc2O)C1=NNn1c(-c2ccccc2)nc2ccccc2c1=O	Trichophyton rubrum	microbial growth, broth dilution		MIC	53.5 µM (≈ 25 µg/mL)
Cc1cccc2cc(CNCC3(N4CCCC4)COC3)cnc12	T98G	cell growth or viability	30 µM, 48 h	viability	92.1%
